The results in this text go back to ChEMBL document CHEMBL1148541, “Biological evaluation of 1-alkyl-3-phenylthioureas as orally active HDL-elevating agents” (Bioorg Med Chem Lett, 2006).

Some results are limits rather than exact numbers.

Experiment [1] has as its system Rattus norvegicus. Put plainly: Increase of HDL level in cholesterol-fed male rats by ultracentrifugation method at 79 mg/kg/day relative to control. Format: functional. The essentials: (§1)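 Compound given in the diet, ad libitum, to groups of six male Sprague–Dawley rats on a cholesterol diet for 8 days. Serum lipoproteins were separated by classical ultracentrifugation, and HDL cholesterol was quantitated by an enzymatic colorimetric method. Results are reported as % change relative to untreated controls, with significance at p < 0.05 versus controls.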

Experiment [2] concerns Rattus norvegicus. The experiment in a line: Increase of Apolipoprotein A-I level in cholesterol-fed male rats at 79 mg/kg/day relative to control. Format: functional. The essentials: (§2)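 Drug mixed into diet, fed ad libitum for 8 days to groups of six male Sprague–Dawley rats on a cholesterol diet. Serum Apo A-I measured by SDS–polyacrylamide gel electrophoresis or by rat competition ELISA. Reported as % change versus untreated controls, with significance set at p < 0.05.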

Experiment [3] concerns Rattus norvegicus. The experiment in a line: Increase of total cholesterol level in cholesterol-fed male rats at 79 mg/kg/day relative to control. Format: functional. The method, boiled down: (§3)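 Dietary (ad libitum) dosing of groups of six male Sprague–Dawley rats on a cholesterol diet for 8 days. Serum total cholesterol was quantitated enzymatically by a colorimetric method and expressed as % change relative to untreated controls, with significance at p < 0.05.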

The subject of experiment [4] is Rattus norvegicus. Put plainly: Triglyceride level in cholesterol-fed male rats at 79 mg/kg/day relative to control. The class given is functional. The essentials: (§4)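 Male Sprague–Dawley rats on a cholesterol diet, in groups of six, received the compound in the diet ad libitum for 8 days. Serum triglycerides are expressed as % change relative to untreated controls, with significance at p < 0.05 versus controls.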

Experiment [5] deals with Rattus norvegicus. The experiment in a line: Increase of HDL level in cholesterol-fed male rats by FPLC method at 79 mg/kg/day relative to control. Format: functional. The method, boiled down: (§5)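 Groups of six male Sprague–Dawley rats on a cholesterol diet received drug in the diet, ad libitum, for 8 days. Serum lipoproteins separated by FPLC, adapted for robotic automation, and cholesterol quantitated enzymatically by colorimetry. HDL given as % change versus untreated controls, with significance set at p < 0.05.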

For experiment [6], the system named is Rattus norvegicus. The experiment in a line: Weight gain in cholesterol-fed male rats at 79 mg/kg/day relative to control. The class given is functional. The method, boiled down: (§6)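 Groups of six male Sprague–Dawley rats on a cholesterol diet received the compound in the diet, ad libitum, over 8 days. Body weight gain is reported as % change relative to untreated controls.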

The test system of experiment [7] is Rattus norvegicus. Put plainly: Increase of HDL level in cholesterol-fed male rats by ultracentrifugation method at 55 mg/kg/day relative to control. Format: functional. The method, boiled down: (§7)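 Cholesterol-fed male Sprague–Dawley rats, six per group, given drug in the diet ad libitum for 8 days. Serum lipoproteins separated by classical ultracentrifugation and HDL cholesterol measured by an enzymatic colorimetric method. Expressed as % change versus untreated controls, with significance set at p < 0.05.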

In experiment [8] the test system is Rattus norvegicus. Put plainly: Increase of total cholesterol level in cholesterol-fed male rats at 55 mg/kg/day relative to control. The class given is functional. The method, boiled down:
as §3

The test system of experiment [9] is Rattus norvegicus. Put plainly: Weight gain in cholesterol-fed male rats at 55 mg/kg/day relative to control. The class given is functional. The method, boiled down:
as §6

Experiment [10] has as its system Rattus norvegicus. The experiment in a line: Triglyceride level in cholesterol-fed male rats at 55 mg/kg/day relative to control. Format: functional. The method, boiled down: as §4
Experiment [11] concerns Rattus norvegicus. The experiment in a line: Increase of HDL level in cholesterol-fed male rats by FPLC method at 55 mg/kg/day relative to control. Format: functional. The essentials: as §5
Experiment [12] deals with Rattus norvegicus. The experiment in a line: Increase of Apolipoprotein A-I level in cholesterol-fed male rats at 55 mg/kg/day relative to control. Format: functional. The method, boiled down:
as §2

The test system of experiment [13] is Rattus norvegicus. Put plainly: Increase of Apolipoprotein A-I level in cholesterol-fed male rats at 62 mg/kg/day relative to control. The class given is functional. The essentials: as §2
Experiment [14] is filed under the species Rattus norvegicus. The experiment in a line: Increase in liver enzyme Alkaline phosphatase. Format: functional. The arrangement: concentration or dose not given beside the values.
The subject of experiment [15] is Rattus norvegicus. Put plainly: Weight gain in cholesterol-fed male rats at 62 mg/kg/day relative to control. The class given is functional. The essentials:
as §6

The test system of experiment [16] is Rattus norvegicus. Put plainly: Increase of HDL level in cholesterol-fed male rats by ultracentrifugation method at 62 mg/kg/day relative to control. Format: functional. The essentials: as §7
Experiment [17] deals with Rattus norvegicus. The experiment in a line: Increase of total cholesterol level in cholesterol-fed male rats at 62 mg/kg/day relative to control. Format: functional. The method, boiled down: as §3
Experiment [18] deals with Rattus norvegicus. Put plainly: Increase of HDL level in cholesterol-fed male rats by FPLC method at 62 mg/kg/day relative to control. Format: functional. The method, boiled down:
as §5

For experiment [19], the system named is Rattus norvegicus. The experiment in a line: Triglyceride level in cholesterol-fed male rats at 62 mg/kg/day relative to control. Format: functional. The essentials: as §4
Experiment [20] concerns Rattus norvegicus. Put plainly: Increase of HDL level in cholesterol-fed male rats by FPLC method at 77 mg/kg/day relative to control. Format: functional. The method, boiled down:
as §5

The subject of experiment [21] is Rattus norvegicus. Put plainly: Triglyceride level in cholesterol-fed male rats at 77 mg/kg/day relative to control. Format: functional. The essentials: as §4
Experiment [22] relates to Rattus norvegicus. The experiment in a line: Weight gain in cholesterol-fed male rats at 77 mg/kg/day relative to control. The class given is functional. The method, boiled down:
as §6

For experiment [23], the system named is Rattus norvegicus. The experiment in a line: Increase of total cholesterol level in cholesterol-fed male rats at 77 mg/kg/day relative to control. Format: functional. The method, boiled down:
as §3

For experiment [24], the system named is Rattus norvegicus. Put plainly: Increase of HDL level in cholesterol-fed male rats by ultracentrifugation method at 77 mg/kg/day relative to control. Format: functional. The method, boiled down: as §1
Experiment [25] concerns Rattus norvegicus. The experiment in a line: Increase of Apolipoprotein A-I level in cholesterol-fed male rats at 77 mg/kg/day relative to control. The class given is functional. The method, boiled down:
as §2

Experiment [26] has as its system Rattus norvegicus. Put plainly: Increase of HDL cholesterol in normal-fed rat at 80 mg/kg/day. Format: functional.
Experiment [27] concerns Hamster. Put plainly: Increase of HDL cholesterol in chow-fed hamster at 64 mg/kg/day. The class given is functional, Cricetulus griseus.
The next experiment concerns Canis familiaris. Put plainly: Increase of HDL cholesterol in normal-fed dog at 35 mg/kg/day. Format: functional, Canis lupus familiaris.
Another experiment deals with Cynomolgus monkey. The experiment in a line: Increase of HDL cholesterol in chow-fed cynomolgus monkey at 12 mg/kg/day. The class given is functional, Macaca fascicularis.
The target in experiment [28] is T1, Peroxisome proliferator-activated receptor alpha (Rattus norvegicus, UniProt P37230).
T1 sequence (P37230 whole entry): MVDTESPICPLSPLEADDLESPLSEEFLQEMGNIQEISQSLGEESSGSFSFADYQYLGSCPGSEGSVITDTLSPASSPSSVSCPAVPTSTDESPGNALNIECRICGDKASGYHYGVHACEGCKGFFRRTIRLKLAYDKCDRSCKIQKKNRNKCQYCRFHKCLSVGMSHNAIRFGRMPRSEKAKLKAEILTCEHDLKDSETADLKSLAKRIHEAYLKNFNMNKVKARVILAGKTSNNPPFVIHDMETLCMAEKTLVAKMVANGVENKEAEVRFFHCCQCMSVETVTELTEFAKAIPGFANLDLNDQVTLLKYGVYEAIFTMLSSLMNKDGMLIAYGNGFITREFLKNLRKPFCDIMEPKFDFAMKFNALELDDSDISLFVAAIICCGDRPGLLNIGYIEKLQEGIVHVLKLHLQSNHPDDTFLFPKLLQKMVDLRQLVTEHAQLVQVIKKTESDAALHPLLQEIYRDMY
Put plainly: Activity against PPAR-alpha.

The next experiment relates to Rhesus monkey. Put plainly: Increase of HDL cholesterol in chow-fed rhesus monkey at 12 mg/kg/day. Format: functional, Macaca mulatta.
Experiment [29] has as its target T2, Peroxisome proliferator-activated receptor delta (Homo sapiens, UniProt Q03181).
T2 sequence (Q03181 whole entry): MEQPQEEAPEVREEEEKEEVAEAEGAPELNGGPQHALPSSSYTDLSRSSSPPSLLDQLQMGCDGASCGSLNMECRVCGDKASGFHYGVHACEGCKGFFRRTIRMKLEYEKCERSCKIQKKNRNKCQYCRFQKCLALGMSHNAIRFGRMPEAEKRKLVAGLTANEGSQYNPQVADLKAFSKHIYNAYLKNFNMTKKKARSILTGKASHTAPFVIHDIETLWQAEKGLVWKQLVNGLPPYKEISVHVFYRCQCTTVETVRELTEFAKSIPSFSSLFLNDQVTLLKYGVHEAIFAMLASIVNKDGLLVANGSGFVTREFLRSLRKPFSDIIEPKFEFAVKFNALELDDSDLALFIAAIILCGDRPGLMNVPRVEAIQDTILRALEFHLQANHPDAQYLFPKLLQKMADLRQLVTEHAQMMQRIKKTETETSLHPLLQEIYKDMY
Put plainly: Activity against PPAR-delta.

Experiment [30] deals with Hamster. The experiment in a line: Increase of HDL cholesterol in normal-fed hamster at 52 mg/kg/day. The class given is functional, Cricetulus griseus.
For experiment [31], the system named is Rattus norvegicus. Put plainly: Weight gain in cholesterol-fed male rats at 63 mg/kg/day relative to control. Format: functional. The essentials:
as §6

The subject of experiment [32] is Rattus norvegicus. The experiment in a line: Increase of HDL level in cholesterol-fed male rats by FPLC method at 63 mg/kg/day relative to control. The class given is functional. The method, boiled down: as §5
The test system of experiment [33] is Rattus norvegicus. The experiment in a line: Increase of Apolipoprotein A-I level in cholesterol-fed male rats at 63 mg/kg/day relative to control. Format: functional. The essentials: as §2
Experiment [34] concerns Rattus norvegicus. Put plainly: Increase of HDL level in cholesterol-fed male rats by ultracentrifugation method at 63 mg/kg/day relative to control. Format: functional. The method, boiled down: as §7
Experiment [35] relates to Rattus norvegicus. Put plainly: Triglyceride level in cholesterol-fed male rats at 63 mg/kg/day relative to control. The class given is functional. The method, boiled down: as §4
Experiment [36] deals with Rattus norvegicus. Put plainly: Increase of total cholesterol level in cholesterol-fed male rats at 63 mg/kg/day relative to control. The class given is functional. The essentials:
as §3

The EC50 is the concentration giving half of the maximal effect.

Regarding `CCC/N=C(\S)Nc1cc(OC)ccc1OC`, the Activity is reported as 108% in the experiment with Rattus norvegicus [1]; 19% in the experiment with Rattus norvegicus [2]; 60% in the experiment on Rattus norvegicus [3]; -23% with Rattus norvegicus [4]; 97% in the experiment with Rattus norvegicus [5]; 14% in the experiment with Rattus norvegicus [6].
As for `Cc1ccc(Cl)cc1/N=C(\S)NCCO`, the Activity is given as 75% in the experiment with Rattus norvegicus [7]; 39% in the experiment with Rattus norvegicus [8]; -104% in the experiment with Rattus norvegicus [9]; -53% in the experiment on Rattus norvegicus [10]; 241% in the experiment on Rattus norvegicus [11]; 48% in the experiment on Rattus norvegicus [12].
Take `CCC/N=C(\S)Nc1cc(C)ccc1C`: the Activity is given as 72% in the experiment on Rattus norvegicus [13]; 75% in the experiment filed under Rattus norvegicus [14]; -38% with Rattus norvegicus [15]; 127% with Rattus norvegicus [16]; 29% in the experiment on Rattus norvegicus [17]; 278% in the experiment on Rattus norvegicus [18]. The Activity with Rattus norvegicus [19] was -59%.
On to `Cc1ccc(Cl)cc1/N=C(\S)NC(C)(C)C`, for which the Activity is on record as 22% with Rattus norvegicus [20]; -31% with Rattus norvegicus [21]; 9% in the experiment on Rattus norvegicus [22]; -15% in the experiment with Rattus norvegicus [23]; 30% in the experiment with Rattus norvegicus [24]; 60% in the experiment with Rattus norvegicus [25].
Regarding `Cc1ccc(Cl)cc1N/C(S)=N/CC(C)C`, the Activity was 75% in the experiment on Rattus norvegicus [26]; 15% with Hamster [27]; 104% with Rattus norvegicus [1]; 77% in the experiment on Rattus norvegicus [2]; -11% in the experiment with Rattus norvegicus [3]; -54% with Rattus norvegicus [4]. Moreover, the Activity in the experiment with Rattus norvegicus [5] is 260%; in the experiment with Canis familiaris, 50%; in the experiment with Rattus norvegicus [6] it was -12%; in the experiment with Cynomolgus monkey, 100%; in the experiment on Rhesus monkey it was 75%; with Hamster [30] it was 44%. In addition, the concentration for a half-maximal effect (EC50) in experiment [28] and in experiment [29] was above 100 µM each time.
Turning to `CCC/N=C(\S)Nc1cc(Br)ccc1C`, the Activity is 44% in the experiment filed under Rattus norvegicus [14]; -29% with Rattus norvegicus [31]; 306% with Rattus norvegicus [32]; 46% in the experiment on Rattus norvegicus [33]; 142% with Rattus norvegicus [34]; -53% in the experiment on Rattus norvegicus [35]. Further, the Activity in the experiment on Rattus norvegicus [36] is listed as 47%.
